# High-throughput results from PubChem BioAssay.
# Shown are actives, neighbours in structure and some others; about 5.4% of the full set was active somewhere.
# SKKanGAS inh: S. pyogenes SKKanGAS growth inhibitors in kanamycin, primary screen, streptokinase expression inhibitor project, SKKanGAS strain, BacTiter-Glo luminescence. 1.3% of 300,000 active. inhibition, % at 7.5 µM. 6 h;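 active means mean replicate score, as percent of positive control median, at least 50; inconclusive means mean below 50 but one replicate at or above 50; inactive means mean and every replicate below 50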;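 further: strain carries kanamycin resistance gene driven by streptokinase promoter and grows in 40 µg/ml kanamycin; loss of luminescence reflects streptokinase promoter inhibition or plain growth inhibition; 0% = median of DMSO wells and 100% = positive control at its reference dose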
# CSC inhib: cancer stem cell viability inhibitors, primary screen, luminescence | AID 2717, 2010 | 1.1% of 300,000 active | cancer stem cell-like cells viability | inhibition, % at 7.5 µM; in the data active means inhibition above about 75%; inconclusive means no clear call, values can overlap the other calls; tested in HMLE shEcad cells
# Mdm2 MdmX PPI: inhibitors of human Mdm2-MdmX association, primary screen, cell-based, luminescence, split luciferase, SaOS-2, uHTS | Protein Mdm4 (Homo sapiens) + E3 ubiquitin-protein ligase Mdm2 (Homo sapiens), … | SaOS-2 split-luciferase Mdm2/MdmX complementation | inhibition, % at 8 µM | 3% of 330,000 active;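 active means inhibition of at least 50% at 8 µM in the primary screen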
# Target sequence (O15151 whole entry, looked up): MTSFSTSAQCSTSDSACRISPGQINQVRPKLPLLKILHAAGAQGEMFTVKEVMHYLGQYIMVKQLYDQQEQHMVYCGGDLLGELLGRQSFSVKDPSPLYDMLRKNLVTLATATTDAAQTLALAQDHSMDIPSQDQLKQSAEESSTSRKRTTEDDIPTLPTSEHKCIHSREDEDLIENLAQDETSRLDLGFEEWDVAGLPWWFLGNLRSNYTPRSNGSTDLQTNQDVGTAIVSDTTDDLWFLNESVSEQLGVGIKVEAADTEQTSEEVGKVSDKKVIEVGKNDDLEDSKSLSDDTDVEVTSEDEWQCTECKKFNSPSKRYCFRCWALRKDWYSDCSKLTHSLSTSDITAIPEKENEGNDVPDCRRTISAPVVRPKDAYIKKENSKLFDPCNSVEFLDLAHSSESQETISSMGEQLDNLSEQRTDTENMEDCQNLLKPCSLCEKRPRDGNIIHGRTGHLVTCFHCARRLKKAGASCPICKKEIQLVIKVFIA
# Target sequence (Q00987 whole entry, looked up): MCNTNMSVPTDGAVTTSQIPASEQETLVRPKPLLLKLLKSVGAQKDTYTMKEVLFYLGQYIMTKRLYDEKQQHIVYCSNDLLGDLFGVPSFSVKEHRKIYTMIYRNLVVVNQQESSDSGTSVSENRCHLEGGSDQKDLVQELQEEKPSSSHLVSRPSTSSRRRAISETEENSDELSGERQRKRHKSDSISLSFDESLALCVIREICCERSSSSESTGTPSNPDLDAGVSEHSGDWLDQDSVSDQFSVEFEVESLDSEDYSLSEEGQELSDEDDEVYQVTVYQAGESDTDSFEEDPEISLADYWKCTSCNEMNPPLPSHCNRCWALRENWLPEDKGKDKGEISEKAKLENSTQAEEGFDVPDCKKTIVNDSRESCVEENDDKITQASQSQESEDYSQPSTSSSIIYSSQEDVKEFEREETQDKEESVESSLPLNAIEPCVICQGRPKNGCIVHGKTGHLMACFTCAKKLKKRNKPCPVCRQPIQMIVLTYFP
# aSyn UTR inh: MLPCN primary screen, SNCA 5' untranslated region; 0.82% of 300,000 active; alpha-synuclein 5'UTR reporter, inhibitor activity; AID 1813, 2009; inhibition, % (tested at 7.5 µM); in the data active means inhibition above about 60%; inconclusive means no clear call, values can overlap the other calls;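 further: H4 neuroglioblastoma cells stably carrying SNCA 5'UTR luciferase fusion; 0% = DMSO wells and 100% = positive control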
# T cruzi inh: inhibitors of intracellular T. cruzi growth, primary screen, luminescence, NIH3T3 host cells. 1.4% of 300,000 active. inhibition, % (test concentration not listed). AID 1885, 2009. T. cruzi beta-gal in NIH3T3, 90 h;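 active means mean inhibition across valid replicates above about 55%, limit read from the data; inconclusive means mean below that limit but half or more replicates reach it; inactive means mean below it, under half of replicates reach it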;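 further: signal also drops with host cell toxicity which is not excluded here; 0% = plate median of DMSO wells and 100% = zero luminescence signal; higher percent means less beta-gal luminescence so fewer parasites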
#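 Test system: β-gal T. cruzi (Tulahuen C4) inside NIH/3T3 cells / Quantity: 5,000 cells/well / Measured by: luminescence from GalScreen with 0.05% NP40, read after 60 min / Medium: DMEM plus 2% FBS / Measure: parasite load inhibition, % / Reagent: Tulahuen C4 trypomastigotes, 5000/well / Schedule: co-culture of at least 90 h after 3 h attachment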
# Mdm2-MdmX conf: Mdm2-MdmX complex disruptors, retested hits, confirmation, luminescence, single concentration; shares compounds with Mdm2 MdmX PPI; inhibition, % at 8 µM; Mdm2-MdmX binding, luminescent assay; AID 489028, 2010; 55% of 10,000 active; in the data active means inhibition above about 40%
# FLuc counter: full-length luciferase signal inhibition, confirmation, counter-screen for Mdm2/MdmX interaction inhibitor project, cell-based, single concentration, SaOS-2. AID 504607, 2011. inhibition, % at 8 µM. 77% of 6,200 active. shares compounds with Mdm2 MdmX PPI. SaOS-2 full-length luciferase counterscreen, luminescence;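 active means mean inhibition at 8 µM reaching about 37%, which flags the compound as non-specific, limit read from the data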;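 further: p53-null SaOS-2 cells with luciferase driven by a doxycycline-inducible promoter; compound on cells about two nights before reading with doxycycline added after day one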
# * = called active by the depositor; ? = inconclusive; · = not tested or not shown.
SMILES,SKKanGAS inh,CSC inhib,Mdm2 MdmX PPI,aSyn UTR inh,T cruzi inh,Mdm2-MdmX conf,FLuc counter
CC1CCC(C(C)C)C(OC(=O)CSc2nnc(N)s2)C1 (stereo unspecified),-7,9,-27,-5,-1,·,·
CCOC(=O)Cn1nc2sc3ccccc3n2c(=O)c1=O,-4,·,17,-1,-10,·,·
COc1ccc2nc(/N=C/c3c(C)[nH]n(-c4ccc(C)cc4)c3=O)sc2c1,8,27,12,-73,-1,·,·
COc1ccc(C)cc1S(=O)(=O)n1cnc(C)c1,1,-16,19,13,4,·,·
c1csc(CNc2ncnc3ccc(-c4ccoc4)cc23)c1,·,24,65*,·,·,66*,21
COC(=O)c1sc2nc(SCC(=O)N(C)c3ccccc3)n(N)c(=O)c2c1C,5,26,56*,16,4,8,·
O=C(COC(=O)C1CC1)NCCc1ccc(Cl)cc1,·,·,9,·,·,·,·
O=C(Nc1ccc(Br)cc1)c1cc(-c2ccncc2)nc2ccccc12,·,-5,62*,·,·,51*,45*
O=C(Nc1cccc(NC(=O)c2ccccc2Cl)c1)c1ccc([N+](=O)[O-])o1,?,44,61*,86*,29,58*,42*
CCOC(=O)N=Nc1c2ccccc2c2nc3no[nH]c3nc12,9,·,100*,119*,53,100*,1
COc1cc(NC(=O)c2cccc(F)c2)ccc1NC(=O)c1cc2ccccc2o1,-1,-4,87*,-34,-9,62*,86*
O=C(Cc1sc(-c2ccccc2)nc1-c1ccccc1)Nc1ccc(Cl)cc1,4,5,59*,13,7,6,·
COc1ccccc1-c1cc(C(F)(F)F)nc(S(=O)(=O)CCCC(=O)NCc2ccc(F)cc2)n1,-8,77*,99*,-20,-37,90*,51*
COc1ccc(C=O)cc1COc1ccc2c(c1)OCO2,·,·,19,·,·,·,·
CCNc1nc(NC(C)C)nc(Oc2ccc(OCCOc3ccccc3)nn2)n1,-16,-12,51*,20,4,11,·
CCOC(=O)C1CCCN(C2=C(NS(=O)(=O)c3ccc(Br)cc3)C(=O)c3ccccc3C2=O)C1 (stereo unspecified),22,-11,8,9,13,·,·
COc1ccc(OC)c(CNC(=O)C(C)n2nc(C)c3c(C)n(-c4ccccc4)nc3c2=O)c1 (stereo unspecified),-4,-3,13,21,6,·,·
C#CCN1C=C(C(=O)OCC)C(C)N(Cc2ccccc2I)S1(=O)=O (stereo unspecified),·,·,55*,·,·,49*,51*
COC(=O)Cc1c[nH]c2cccc(OCC(O)CN(Cc3ccccc3)C(C)C)c12 (stereo unspecified),4,0,33,-14,10,·,·
C/C(=C\C(=O)c1ccc(Cl)cc1)Nc1ccc(N2CCOCC2)cc1,4,-1,13,-45,26,·,·
CC1=C([N+](=O)[O-])C(c2cccc(Br)c2)C2=C(N1)c1ccccc1C2=O (stereo unspecified),44,53,74*,90*,?,66*,84*
c1cc(SC2CCCCC2)cc(-c2nc3cnccn3c2NC2CCCCC2)c1,·,104*,89*,·,·,29,·
CC(=O)c1cccc(NC(=O)Cc2ccc3c(c2)CCCC3)c1,-4,·,-7,1,-5,·,·
O=C(N[C@@H]1C/C=C\C[C@@H](CC(=O)N(CCO)Cc2ccccc2)C(=O)NC[C@H](c2ccccc2)OC1=O)OCC1c2ccccc2-c2ccccc21,·,·,61*,·,·,11,·
COC(=O)c1ccccc1NC(=O)CN1CCC(C(=O)c2ccc3c(c2)OCCO3)CC1,·,1,62*,17,1,60*,99*
SMILES,SKKanGAS inh,CSC inhib,Mdm2 MdmX PPI,aSyn UTR inh,T cruzi inh,Mdm2-MdmX conf,FLuc counter
CCOC(=O)c1sc(NC(=O)CSc2n[nH]c(-c3ccccc3)n2)c(C#N)c1C,43,44,44,-4,6,·,·
O=C(CCNC(=O)c1ccccc1)NNC(=O)c1ccccc1Br,·,-14,30,·,·,·,·
C=CCOc1ccccc1CN(C(=O)CCl)c1ccc2c(c1)OCO2,1,-8,90*,23,50,81*,21
CCOc1ccccc1N1CCN(Cc2cccc(OC)c2O)CC1,2,0,0,-2,-19,·,·
N#Cc1c(NCCN)nc(-c2ccccc2)c2c1CCCC2,2,10,58*,18,15,20,·
COc1ccc(S(=O)(=O)/N=C2\C=C(Nc3ccc(O)cc3)C(=O)c3ccccc32)cc1,103*,·,100*,100*,67*,94*,7
CSc1ccc(/C=N/NC(=O)CNc2cccc3ccccc23)cc1,1,4,27,4,6,·,·
Oc1[nH]c2c(Cl)cc(Cl)cc2c1N=NC(=S)NCC1CCCO1 (stereo unspecified),95*,·,98*,79*,44,45*,50*
COCCn1c(SCC(=O)Nc2ccc(C(N)=O)cc2)nc2c([nH]c3ccccc32)c1=O,0,-15,74*,-4,-14,34,52*
CCN(C(=O)c1cc2c(=O)[nH]c3ccc(C)cc3c2s1)c1ccc(F)cc1,-4,·,48,-8,41,·,·
COc1cc2c(cc1OC)-c1cc(NC3CCCCC3)nc(=O)n1CC2,-7,-8,17,50,-3,·,·
CCOc1ccc(-n2c(C)c(C(C)=O)c3cc(O)ccc32)cc1,3,15,53*,7,-5,56*,31
O=C(CCNC(=O)c1ccc(Br)cc1)NC1CCCc2ccccc21 (stereo unspecified),-5,50,88*,14,-1,89*,46*
COc1ccc2c(c1)C1(Nc3ccccc3-c3nc4ccccc4n31)C(=O)N2C (stereo unspecified),·,11,76*,·,·,81*,46*
O=C(CCl)N(C1CCCC1)C1CCS(=O)(=O)C1 (stereo unspecified),-1,-2,87*,-49,-2,72*,55*
COc1ccccc1NC(=O)NNC(=O)CCc1ccccc1,-5,-9,-9,-7,-3,·,·
CC[C@]12c3[nH]c4ccc(Cl)cc4c3CCN1C(=O)[C@@H](CC(=O)NC/C=C(\C)CCC=C(C)C)C[C@@H]2C(=O)N1CCN(C(=O)C2CC2)CC1,·,·,70*,·,·,38,71*
